A selection: hits, their analogues and other compounds. The true share with any hit is near 4.6%.
Mdm2 ligase inh: inhibitors of human Mdm2 E3 ubiquitin ligase; cell-based MDM2 ubiquitination luciferase reporter, 2 h; 0 = plate control, 100 = twice control, blank-subtracted; Q00987; signal enhancement, % at 5 µM; AID 1230; 210,000 compounds, 0.11% hits;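 active = signal enhancement of 30% or more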;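 also: luminescence tracks abundance of the self-degrading MDM2-luciferase fusion protein; higher signal means inhibition of MDM2 E3 ligase activity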
Target sequence (Q00987 whole entry, looked up, the tested form may be a part): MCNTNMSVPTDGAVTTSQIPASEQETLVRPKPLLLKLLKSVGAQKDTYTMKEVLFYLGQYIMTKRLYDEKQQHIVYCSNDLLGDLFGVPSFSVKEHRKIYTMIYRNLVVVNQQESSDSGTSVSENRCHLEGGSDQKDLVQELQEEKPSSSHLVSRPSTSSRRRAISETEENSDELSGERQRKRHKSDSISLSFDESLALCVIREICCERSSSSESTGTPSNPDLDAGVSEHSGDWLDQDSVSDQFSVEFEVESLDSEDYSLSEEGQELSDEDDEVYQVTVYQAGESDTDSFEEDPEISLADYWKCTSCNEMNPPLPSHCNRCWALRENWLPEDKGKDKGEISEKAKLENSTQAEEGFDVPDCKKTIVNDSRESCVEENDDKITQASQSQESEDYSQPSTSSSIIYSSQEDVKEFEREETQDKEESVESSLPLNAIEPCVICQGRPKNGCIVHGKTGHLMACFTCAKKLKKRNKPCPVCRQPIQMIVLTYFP
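Material: Stable MDM2–luciferase fusion reporter cells | Amount: 2000 cells seeded into each well | Dosing: One concentration, 5 µM, with 0.2% DMSO | Incubation: 4 h cell settling then 2 h compound exposure, 37 °C | Measured by: Luciferase luminescence | Read-out basis: % enhancement relative to plate controls after blank subtraction | Benchmarks: Control and blank well means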
APP 5'UTR act: activates APP 5'UTR luciferase reporter; activation, % at 2 µM; 190,000 compounds, 1% hits; SH-SY5Y APP 5'UTR luciferase reporter, luminescence; zero percent = DMSO vehicle wells;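 active = activation above a set limit, based on mean plus 3 SD of controls, cut at about 140% in these data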
Wee1 degr inh: blocks degradation of human Wee1 kinase. P30291. HeLa Luc-Wee1K328M stability, luciferase luminescence; 100% = proteasome inhibitor MG132 effect. reporter increase, % at 5 µM. 220,000 compounds, 1.2% hits. AID 1321;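 active = activation above the mean of all tested compounds plus 3 SD, set per screening run, cut at about 8.8% in these data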;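 also: cells exposed to compound for 20 h before luminescence read; 0% = DMSO alone and 100% = MG132 at 30 µM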
p97 inhibitor: human p97 ATPase inhibition | P55072 | recombinant p97 ATPase, Kinase-Glo ATP luminescence, 3 h | inhibition, % at 8 µM | 220,000 compounds, 0.42% hits | AID 1481; in the data active = inhibition above about 15%;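 also: 0% = DMSO vehicle and 100% = wells lacking enzyme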
STAT1 act: STAT1 signaling activation; NIH 3T3 STAT1-luciferase reporter, IFN-gamma, luminescence; 100% = IFN-gamma alone, no compound; activation (% of control), % at 5.5 µM; 200,000 compounds, 2.6% hits; AID 932;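 active = activation above the screen-wide mean activation plus 3 SD, cut at about 130% in these data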;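 also: raw ratio to IFN-gamma control signal so 100% means no change and 0% no light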
NF-kB neuron act: NF-kB expression increase, human neuronal cells. NF-kB reporter expression; hits give high values. 190,000 compounds, 1.6% hits. AID 1239. fold change at 12.5 µM; in the data active = fold change above about 3.3
Starred values were filed as active, the others as inactive; . = no result given.

SMILES	Mdm2 ligase inh	APP 5'UTR act	Wee1 degr inh	p97 inhibitor	STAT1 act	NF-kB neuron act
Cc1ccc2cn[nH]c2c1[N+](=O)[O-]	-20.2	-1.5	5.8	-0.2	97.4	1.62
Cc1ccc(CNc2ncccc2-c2nc3cc(Cl)ccc3o2)cc1	0.0	-0.6	-0.5	-5.3	103.5	1.55
O=C(NC12CC3CC(CC(C3)C1)C2)c1ccc(-c2ccc(Cl)cc2)o1	-6.9	55.2	-2.8	7.8	129.5*	0.76
O=C(N/N=C/c1ccccc1F)NC1CCCCC1	-12.6	54.3	0.3	-11.6	130.5*	2.2
Cc1ccc(C2(c3noc(CN(C)Cc4cnn(C)c4)n3)CCCC2)cc1	6.8	1.6	-2.1	1.4	91.9	1.24
CC(=O)C1=C(C)OC(N)=C(C#N)C1c1ccncc1 (centres undefined)	-1.6	-11.6	-3.2	-0.1	88.5	1.25
COc1ccc(C(=O)c2ccc(N(C)C)cc2)c(OC)c1	-13.8	-78.1	-0.5	-0.6	115.1	0.9
O=C(/C=C/c1ccc(Cl)cc1Cl)c1ccc[nH]1	-3.2	51.8	0.2	-2.6	107.3	2.14
CC(C)N(CCc1ccncc1)C(=S)Nc1ccc(F)c(Cl)c1	-25.0	6.9	-1.1	1.3	96.1	1.3
O=C(NC1=NCCS1)Nc1ccccc1	-2.6	53.2	-1.1	-2.3	134.6*	2.45
Nc1ncnc(N2CCc3ccccc32)c1[N+](=O)[O-]	-29.5	-27.7	-0.3	3.0	84.6	0.95
O=C(Nc1ccc(NC(=O)c2ccco2)nc1)c1cccnc1	-35.9	78.8	3.4	3.5	134.2*	2.38
Cc1cc(C(=O)Nc2cnc3ccccc3c2)ccc1[N+](=O)[O-]	-9.8	203.5*	9.1*	-0.7	136.8*	2.23
Cc1c2c(nc3ccccc13)CCC(C)C2 (centres undefined)	-9.8	17.5	0.1	-0.5	116.9	1.3
Cc1nc2ccc(NC(=O)c3sccc3C)cc2s1	-24.1	162.8*	2.0	3.6	143.3*	4.71*
COc1ccc2[nH]c3c4c(ccc3c2c1)C(=O)C=CC4=O	32.0*	.	13.6*	11.6	.	.
Cc1cc(NC(=O)COC(=O)C2CCC(=O)N2)c([N+](=O)[O-])cc1C (centres undefined)	-20.1	5.8	3.4	3.5	99.2	1.22
Cc1cc(C)n(C(=O)Cn2nc([N+](=O)[O-])c(Br)c2C)n1	-1.0	2.9	-1.4	-2.6	103.0	1.12
c1ccc(-c2nnc(-c3ccco3)o2)cc1	-5.8	66.8	3.1	3.4	138.3*	1.72
Cc1cc(NC(=O)C2CC(=O)N(c3ccccc3)C2)no1 (centres undefined)	2.7	-5.5	0.2	9.6	106.8	1.01
O=C(Nc1cccc(O)c1)c1ccc(C(F)(F)F)cc1	2.3	91.4	-0.5	-8.0	103.5	3.67*
Cc1nc2ccccn2c1C(=O)/C=C/c1ccc(F)cc1	.	16.6	5.0	1.7	128.7*	3.44*
Cc1ccc(/C(N)=N/OC(=O)c2ccc(Cl)cc2Cl)cc1	-12.6	154.4*	2.9	3.2	140.1*	1.55
COc1cccc(/C=N/NC(=O)CO/N=C(\C)c2cccs2)c1OC	-3.8	-15.4	10.0*	-2.1	101.7	1.07
N/C(=N\OC(=O)c1ccccc1[N+](=O)[O-])c1ccccn1	-40.6	103.6	4.6	0.6	94.2	3.92*
SMILES	Mdm2 ligase inh	APP 5'UTR act	Wee1 degr inh	p97 inhibitor	STAT1 act	NF-kB neuron act
CCOC(=O)CN=C/C(C(=O)Nc1nccs1)=C(/C)O	-8.8	7.4	0.6	-1.2	89.2	0.97
CN(C)/C=N/C(=S)Nc1ccc(Br)cc1F	-4.5	5.5	-1.2	1.1	129.9*	2.25
CC(=O)Nc1ccc2nc(-c3ccc(Br)o3)[nH]c2c1	-7.0	72.4	-0.1	5.9	133.3*	1.5
Cc1ccc(NC(=O)CSc2nnc(Cc3ccccc3)o2)cc1	-9.5	5.4	10.7*	-3.4	107.0	1.29
O=C(Nc1cccc(-c2cn3cccnc3n2)c1)c1ccc2c(c1)OCO2	-13.0	15.7	3.8	1.0	99.9	0.58
CCN(CC)C(=O)c1c(Cl)nc(C)c([N+](=O)[O-])c1C	-9.1	18.1	6.5	-1.4	97.8	1.38
CCc1ccc(/C=N/N2CCN(c3ccccn3)CC2)cc1	-8.2	.	-2.2	1.0	.	.
O=C(CSc1n[nH]c(-c2ccccc2Cl)n1)NCc1cccc(C(=O)O)c1	-91.6	21.2	0.2	-5.5	102.3	1.41
COc1ccc(-c2nc(SC(CC(=O)NCCN3CCOCC3)c3cccs3)n[nH]2)cc1 (centres undefined)	-7.4	10.5	0.5	0.8	101.7	1.01
CCOc1ccc2nc(SCC(=O)c3ccc(Cl)s3)sc2c1	-11.3	10.2	-1.6	-4.3	93.4	1.68
COC(=O)Cc1[nH]n(-c2ccccc2)c(=O)c1C=Nc1ccc(C)cc1	2.2	.	-1.7	-5.9	.	.
Nc1ccc(-c2nc3ncccc3o2)c(Cl)c1	-16.6	95.8	-0.7	0.5	145.0*	2.74
COc1ccc(-n2cc(CNC3CCC(O)CC3)c(-c3cccc(F)c3)n2)cc1 (centres undefined)	-40.6	7.2	-0.8	0.9	98.3	1.05
CN(CCC#N)C(=O)COC(=O)c1c2c(nc3ccccc13)/C(=C/c1ccco1)CC2	-9.8	19.1	10.3*	1.5	96.7	0.98
Cc1cc(C)c(NC(=O)CN2C(=O)NC(CCc3ccccc3)C2=O)c(C)c1 (centres undefined)	-10.2	22.1	10.5*	0.1	109.1	0.78
COc1ccc(N=Cc2nc(-c3ccccc3)oc2OC(=O)c2ccccc2)cc1	-4.4	101.9	-1.5	-2.7	132.4*	1.98
Cc1ccccc1OCC(=O)Nc1ccc2c(c1)OCCO2	.	.	-1.7	1.4	.	.
CCOC(=O)N1CCN(C(=O)CCSc2ccccc2)CC1	-7.0	75.0	2.4	-4.9	133.8*	1.84
CC(=O)c1cnn(-c2ccccc2)c1C	-9.8	-2.8	-2.9	3.0	100.8	0.96
C/C(=N\Nc1ccc(C(=O)O)cc1)c1ccc(-n2ccnc2)cc1	7.6	102.1	-1.2	2.0	138.3*	1.02
c1ccc(-c2nccc(-c3ccc4c(c3)OCO4)n2)cc1	-19.2	46.7	-0.5	-1.3	134.5*	2.04
O=C1[C@H]2[C@H](ON3CCCC[C@H]23)C(=O)N1c1ccc(Cl)cc1	-17.1	1.5	-2.7	5.5	101.5	1.24
C=CCN(C(=O)CNC(=O)c1cccs1)C(C(=O)NC(C)(C)C)c1ccccc1 (centres undefined)	-3.4	-15.3	0.7	0.2	101.9	1.25
CC(C)c1ccccc1NC(=O)COC(=O)c1c2c(nc3ccccc13)CCN(Cc1ccccc1)C2	-3.9	-8.2	9.5*	-1.7	93.2	0.37
O=C(CCc1nnc(Cc2cccc(C(F)(F)F)c2)o1)NCC(F)(F)F	2.3	4.4	-3.6	2.0	104.8	1.38
CCCCCCCCc1nnc(N)s1	-9.3	.	0.6	4.9	.	.
